Assay results from ChEMBL document CHEMBL5506013, “Mitochondria-Selective Dicationic Small-Molecule Ligand Targeting G-Quadruplex Structures for Human Colorectal Cancer Therapy” (J Med Chem, 2024).
Active and inactive are the calls of the source. The calls are words filed in the database; no cut-off is given here.

Experiments:
[1] = tested on: PANC-1; test: Antiproliferative activity against human PANC-1 cells measured after 48 hrs by MTT assay; assay type: functional, cell-based; details: PANC-1, 48 h
Procedure, shortened: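 Cells exposed to the ligands for 48 h. Viability was read by MTT, and the IC50 was derived from the response.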

[2] = molecular target: Quadruplex DNA; test: Binding affinity to mito 55 G4 DNA (unknown origin) assessed as dissociation constant measured upto 150 secs by isothermal titration calorimetry assay; assay type: nucleic-acid assay
[3] = molecular target: DNA; test: Binding affinity to HP19 DNA (non-G4 DNA) (unknown origin) assessed as dissociation constant measured upto 150 secs by isothermal titration calorimetry assay; assay type: nucleic-acid assay
[4] = tested on: HCT-116; test: Downregulation of ND2 mRNA level in human HCT-116 cells at 0 to 4 uM measured after 48 hrs by qRT-PCR analysis; assay type: functional, cell-based; details: dose 0-4 µM
[5] = tested on: HCT-116; test: Downregulation of ND3 mRNA level in human HCT-116 cells at 0 to 4 uM measured after 48 hrs by qRT-PCR analysis; assay type: functional, cell-based; details: dose 0-4 µM
[6] = tested on: HFF-1; test: Downregulation of ND5 mRNA level in human HFF-1 cells at 0 to 4 uM measured after 48 hrs by qRT-PCR analysis; assay type: functional, cell-based; details: dose 0-4 µM
[7] = tested on: HCT-116; test: Downregulation of COX3 protein level in human HCT-116 cells at upto 4 uM incubated for 48 hrs by Western blot analysis; assay type: functional, cell-based
[8] = tested on: HCT-116; test: Downregulation of ATP6 protein level in human HCT-116 cells at upto 4 uM incubated for 48 hrs by Western blot analysis; assay type: functional, cell-based
[9] = tested on: HCT-116; test: Downregulation of ATP8 protein level in human HCT-116 cells at upto 4 uM incubated for 48 hrs by Western blot analysis; assay type: functional, cell-based
[10] = tested on: HCT-116; test: Induction of mitochondrial dysfunction in human HCT-116 cells assessed as decrease in oxygen consumption rate at upto 4 uM incubated for 3 hrs by Seahorse XFe24 analyzer; assay type: functional, cell-based
Procedure, shortened: (§1)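 Seahorse Mito-stress and glycolysis stress tests on HCT116 cells treated with ligand for 3 h. Oxygen consumption rate and extracellular acidification rate recorded.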

[11] = tested on: HCT-116; test: Induction of mitochondrial dysfunction in human HCT-116 cells assessed as decrease in ATP production at upto 4 uM incubated for 3 hrs by Seahorse XFe24 analyzer; assay type: functional, cell-based; procedure, shortened: as §1
[12] = tested on: HCT-116; test: Induction of DNA damage in human HCT-116 assessed as increase in tail length at upto 4 uM incubated for 72 hrs by comet assay; assay type: functional, cell-based
Procedure, shortened: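 HCT116 cells exposed to ligand at 0-4 uM for 72 h. DNA damage assessed by comet assay with DAPI staining (excitation 405 nm), imaged at 200x, tail length measured.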

[13] = tested on: HCT-116; test: Induction of DNA damage in human HCT-116 assessed as increase in gammaH2AX level at upto 4 uM incubated for 72 hrs in presence of MitoTEMPOL by Western blot analysis; assay type: functional, cell-based
[14] = tested on: Quadruplex DNA; test: Binding affinity to mito 55 G4 DNA (unknown origin) assessed as increase in fluorescence intensity by fluorescence spectrophotometric analysis; assay type: nucleic-acid assay
Procedure, shortened: (§2)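 Oligonucleotides were pre-annealed at 95 °C for 10 min, then cooled slowly. Ligand (5 uM) was mixed with 20 uM DNA in buffer. Emission was collected over 550–800 nm, and enhancement was taken at 650 nm as F/F0.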

[15] = tested on: Quadruplex DNA; test: Binding affinity to mito 0.5-15 G4 DNA (unknown origin) assessed as increase in fluorescence intensity by fluorescence spectrophotometric analysis; assay type: nucleic-acid assay; procedure, shortened: as §2
[16] = tested on: Quadruplex DNA; test: Binding affinity to mito 81 G4 DNA (unknown origin) assessed as increase in fluorescence intensity by fluorescence spectrophotometric analysis; assay type: nucleic-acid assay
Procedure, shortened: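 Fluorescence titration in buffer. Ligand at 5 uM mixed with 20 uM pre-annealed DNA (95 °C for 10 min, slow cooling). Emission collected at 550-800 nm and monitored at 650 nm. Result reported as fold enhancement F/F0 over ligand alone.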

[17] = tested on: DNA; test: Binding affinity to SS19 DNA (non-G4 DNA) (unknown origin) assessed as increase in fluorescence intensity by fluorescence spectrophotometric analysis; assay type: nucleic-acid assay; procedure, shortened: as §2
[18] = tested on: Quadruplex DNA; test: Binding affinity to Mut 55 G4 DNA (unknown origin) assessed as increase in fluorescence intensity by fluorescence spectrophotometric analysis; assay type: nucleic-acid assay; procedure, shortened: as §2
[19] = tested on: Quadruplex DNA; test: Binding affinity to Mut 78 G4 DNA (unknown origin) assessed as increase in fluorescence intensity by fluorescence spectrophotometric analysis; assay type: nucleic-acid assay; procedure, shortened: as §2
[20] = tested on: Quadruplex DNA; test: Binding affinity to Mito 81 G4 DNA (unknown origin) assessed as increase in CD signal at 5 uM at 265 nM by circular dichroism spectroscopic analysis; assay type: nucleic-acid assay
[21] = tested on: DNA; test: Binding affinity to SS19 DNA (non-G4 DNA) (unknown origin) assessed as increase in CD signal at 5 uM by circular dichroism spectroscopic analysis; assay type: nucleic-acid assay
[22] = tested on: Quadruplex DNA; test: Binding affinity to Mito 29 G4 DNA (unknown origin) assessed as change in melting temperature at 5 uM by circular dichroism spectroscopic analysis; assay type: nucleic-acid assay
[23] = tested on: Quadruplex DNA; test: Binding affinity to Mito 81 G4 DNA (unknown origin) assessed as change in melting temperature at 5 uM by circular dichroism spectroscopic analysis; assay type: nucleic-acid assay
[24] = Drug localization in nucleus of human HCT-116 cells at 4 uM measured upto 12 hrs by hoechst33342 staining based live cell imaging analysis; assay type: ADME, subcellular; details: hct-116, 12 h
[25] = tested on: HCT-116; test: Downregulation of lamin B1 level in human HCT-116 cells measured after 72 hrs by Western blot analysis; assay type: functional, cell-based; details: dose <= 4.0 µM
Procedure, shortened: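 HCT116 cells treated with ligand at 0-4 uM for 72 h. Lamin B1 and Ki67 imaged by immunofluorescence (excitation 635 nm), or lamin B1 probed on Western blot with β-actin as loading control.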

[26] = tested on: HCT-116; test: Upregulation of p21 level in human HCT-116 cells at upto 4 uM measured after 72 hrs by Western blot analysis; assay type: functional, cell-based
Procedure, shortened: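 HCT116 cells exposed to the ligand at 0–4 µM for 72 h. Lysates were immunoblotted for p21 together with Lamin B1, p53, p16 and γ-H2A.x, with β-actin as the loading reference.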

[27] = tested on: HCT-116; test: Induction of morphological changes in human HCT-116 cells at 4 uM by microscopy based analysis; assay type: functional, cell-based
Procedure, shortened: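 HCT116 and HFF1 cells treated with ligand at 4 uM alongside untreated controls. Morphology examined by microscopy at 100x.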

[28] = Toxicity in BALB/c nude mouse assessed as change in mean red blood cell volume at 5 mg/kg, iv administered every two days for 16 days; assay type: organism-based; details: in vivo, 384 h, time 16 day
Procedure, shortened: (§3)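 HCT116 xenograft-bearing male Balb/c nude mice (6/group) dosed iv at 5 mg/kg every two days or with PBS. Whole blood collected at sacrifice on day 16 for hematology parameters.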

[29] = Toxicity in BALB/c nude mouse assessed as change in platelet count at 5 mg/kg, iv administered every two days for 16 days; assay type: organism-based; details: in vivo, 384 h, time 16 day; procedure, shortened: as §3
[30] = Toxicity in BALB/c nude mouse assessed as effect on spleen at 5 mg/kg, iv measured after 16 hrs post injection by H and E staining based analysis; assay type: organism-based; details: in vivo
[31] = Drug localization in human HCT-116 cells transfected with Cy5-HP19 non G4 DNA at 4 uM incubated for 1 hr by hoechst33342 staining based analysis; assay type: ADME, cell-based; details: hct-116, 1 h
Procedure, shortened: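 HCT116 cells transfected with Cy5-labelled DNA (excitation 635 nm) for 24 h. Ligand 4 uM added for 1 h, then Hoechst33342 1 uM for 30 min. Colocalization of ligand with Cy5 quantified by Pearson r from confocal images.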

C(=C\c1ccc2ccccc2[n+]1CCCCCCCC[n+]1c(/C=C/c2ccc(N3CCCCC3)cc2)ccc2ccccc21)/c1ccc(N2CCCCC2)cc1.[I-].[I-]
IC50 [1]: 24.8 µM | Kd [2]: 0.06 µM | Kd [3]: > 4.7 µM | Activity [4]: Active | Activity [5]: Active | Activity [6]: Active | Activity [7]: Active | Activity [8]: Active | Activity [9]: Active | Activity [10]: Active | Activity [11]: Active | Activity [12]: Active | Activity [13]: inactive | Activity [14]: Active | Activity [15]: Active | Activity [16]: Active | Activity [17]: inactive | Activity [18]: inactive | Activity [19]: inactive | Activity [20]: Active | Activity [21]: inactive | ΔTm [22]: 3.6 °C | ΔTm [23]: 3.6 °C | Drug uptake [24]: Not Active | Activity [25]: Dose-Dependent Effect | Activity [26]: Active | Activity [27]: Active | Activity [28]: Non-Toxic | Activity [29]: Non-Toxic | Activity [30]: Non-Toxic | Drug uptake [31]: Not Active
